# Hits are enriched below; roughly 2.5% of the tested compounds scored in any of these assays.
# SR-BI DiI-HDL act – enhances SR-BI lipid uptake from DiI-HDL; CHO ldlA[mSR-BI] cells, DiI-HDL uptake fluorescence, 3 h; 100 = double the neutral-control signal; activation, % at 12.5 µM; 320,000 tested, 0.096% active; AID 504775;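 active = mean replicate activation of at least 60% and every replicate at or above 60%; inconclusive = mean or all-replicate condition met, but not both; inactive = mean below 60% and not all replicates reaching 60%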;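 also: 0% = median plate neutral-control signal and 100% = twice that signal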
#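 Assay system: LDL receptor-deficient CHO ldlA cells overexpressing murine SR-BI / Medium: BSA-supplemented, HEPES-buffered Ham's F12, pH 7.4 / Probe or stimulus: DiI-labelled HDL at 10 µg/mL final / Timing: compound with DiI-HDL co-incubation, 3 h at 37 °C / Technique: bottom-read cell fluorescence after medium removal, ex 550/em 595 nm / Measure: HDL uptake via cellular fluorescence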
# Vif imaging – HIV Vif inhibition; AID 602346; 340,000 tested, 0.35% active; HEK293T cells, Vif self-association by quenched fluorescence, imaging, 24 h; inhibition, % at 7.49 µM; in the data active = inhibition above about 50%, passing the limit was not always enough; inconclusive = no clear call, values can overlap the other calls; inactive = below about 31%
# H9c2 TAG inh – triacylglycerol accumulation inhibition; H9c2 cells, Nile Red lipid (TAG) fluorescence; cells loaded with 200 µM oleic acid; inhibition, % at 12.5 µM; 230,000 tested, 0.66% active; AID 651582;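 active = pattern-corrected inhibition of lipid staining of at least 50% with the nuclear-stain viability signal not falling by more than 50%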;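 also: 0% = DMSO wells and 100% = triacsin C control wells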
# SMARCA2 activ – SMARCA2 function activation, primary screen. 370,000 tested, 1% active. MG213 cells, MMTV-luciferase reporter, dexamethasone, overnight. activation, % at 9.1 µM; in the data active = activation above about 7.8%;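 also: 0% = vehicle wells and 100% = reference activator wells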
# SR-BI HDL uptake – inhibitors of mouse SR-BI mediated HDL lipid uptake; ldlA[mSR-BI] CHO cells, DiI-HDL uptake fluorescence, 3 h; inhibition, % at 12.5 µM; 320,000 tested, 0.96% active;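 active = mean replicate inhibition of at least 70% and a set share of replicates each scoring 70 or more; inconclusive = meets just one of the two criteria; inactive = fails both criteria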;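 also: 0% = median of neutral control wells and 100% = median of positive control wells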
# Target sequence (Q61009 whole entry, looked up): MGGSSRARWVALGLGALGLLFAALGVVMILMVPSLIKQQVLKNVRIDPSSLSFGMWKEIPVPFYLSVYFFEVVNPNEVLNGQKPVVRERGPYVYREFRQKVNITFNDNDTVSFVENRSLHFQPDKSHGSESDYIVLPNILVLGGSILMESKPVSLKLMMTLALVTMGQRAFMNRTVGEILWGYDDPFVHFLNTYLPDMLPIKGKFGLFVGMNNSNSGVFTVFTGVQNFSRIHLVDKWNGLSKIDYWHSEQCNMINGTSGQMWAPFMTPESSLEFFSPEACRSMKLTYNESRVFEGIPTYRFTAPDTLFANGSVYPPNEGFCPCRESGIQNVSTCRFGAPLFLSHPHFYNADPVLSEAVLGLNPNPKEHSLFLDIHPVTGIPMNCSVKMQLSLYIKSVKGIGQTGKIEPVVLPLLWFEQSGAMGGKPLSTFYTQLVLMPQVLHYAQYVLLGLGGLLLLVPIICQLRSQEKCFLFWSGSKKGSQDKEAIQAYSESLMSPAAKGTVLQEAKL
# DiI quencher – DiI fluorescence quenching in cell-free counter-screen | shares compounds with SR-BI HDL uptake | cell-free DiI-HDL fluorescence quenching, 30 min | AC50, µM (top dose mostly 35 µM), for inactives: at the highest dose activity change, negative = quenching | 470 tested, 20% active | AID 540326;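 active = quenching, a falling signal, with AC50 below a set limit tied to the top valid dose, actives reach about 32 µM in these data; inconclusive = no clear call, values can overlap the other calls; inactive = rising signal, and the rest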
# An asterisk follows results filed as active; ? = inconclusive; . = no result shown.
SMILES,SR-BI DiI-HDL act,Vif imaging,H9c2 TAG inh,SMARCA2 activ,SR-BI HDL uptake,DiI quencher
COC(=O)C1CN(Cc2ccccc2)CCS(=O)(=O)N1Cc1ccccc1F (stereo not given),.,.,.,-2.5,.,.
CN1CCCCC(NC(=O)CCl)C1=O (stereo not given),.,.,.,-0.4,.,.
COc1ccccc1-n1cnc2cc(NCc3ccco3)ccc21,-75.8,-12.7,.,2.2,75.8*,-18.6%
O=C(OCc1ccccc1)N1CCC2CC1c1cc(-c3ccccc3)ccc12 (stereo not given),11.4,-5.3,-5.5,2.2,-11.4,-0.8%
COc1cc(NC(=O)c2cc(-c3ccccc3Cl)on2)cc(OC)c1OC,-82.7,-14.9,18.9,-6.0,82.7*,-2.4%
C=C(CN(C)C)C(=O)c1ccc(OC2OC(COC(C)=O)C(OC(C)=O)C(OC(C)=O)C2OC(C)=O)cc1 (stereo not given),-93.5,4.6,110.2,7.2,93.5*,-0.8%
CC(C)C[C@@H](CN1CCC[C@@H]1CN1C(=S)NC[C@@H]1Cc1ccccc1)N1C[C@H](Cc2ccc(O)cc2)N(CC2CCCCC2)C1=S,.,29.3,.,-3.5,.,.
O=C(Cc1cn(Cc2ccccc2)c2ccccc12)Nc1ccc(Oc2cccnc2)cc1,.,.,.,-3.6,.,.
Cc1ccc2cc(C3CC(c4cccs4)=NN3S(C)(=O)=O)c(Cl)nc2c1 (stereo not given),.,-3.7,1.7,-1.7,.,.
COc1ccc2sc(-c3ccc(N(C)C)cc3)c(C#CC(C)(C)O)c2c1,-103.0,-1.7,49.8,3.1,103.0*,2.91µM*
CCc1nnc(NC(=O)/C=C/c2ccco2)s1,-1.6,-1.2,.,5.0,1.6,.
CCOC(=O)c1cc(-c2ccccc2)sc1NC(=O)COC(=O)c1ccc(Cl)c(S(N)(=O)=O)c1,-27.6,4.2,30.3,.,27.6,.
CCNc1nc(Cl)nc(-c2cn(-c3ccccc3)c3ccccc23)n1,-72.1,-7.0,.,-1.5,72.1*,3.5%
Cc1cccc(-c2ccc3c(c2)C2CC3CCN2C(=O)OCc2ccccc2)c1 (stereo not given),-84.7,.,-9.3,-0.8,84.7*,-1.6%
COc1ccc2sc(-c3ccc(N(C)C)cc3)c(C#Cc3cncn3C)c2c1,-77.4,14.0,39.2,0.9,77.4*,2.22µM*
Cc1cc(C)nc(N2CCC(C(=O)N3CCN(c4cc(Cl)ccc4C)CC3)CC2)n1,-102.5,-11.8,.,-3.4,102.5*,-1.7%
CCOC(=O)[C@]12CCCC=C1N(CCCOC)C(=O)[C@@H]2CC(=O)NCCc1ccccc1OC,.,.,.,-3.1,.,.
O=C(NNC(=O)c1cc(Br)ccc1O)c1csc(N2CCOCC2)n1,-128.0,7.4,-9.7,.,128.0*,1µM*
CC(=O)Nc1ccc(S(=O)(=O)N2CCC(C(=O)NCCC(=O)NCc3ccccc3)CC2)cc1,-119.4,1.6,.,-0.8,119.4*,-2.6%
O=C(OCc1cn(Cc2ccccc2F)nn1)N1CCOCC1,.,.,.,-0.5,.,.
COc1ccc(C(=O)N2CCN(c3ccc([N+](=O)[O-])c(NCCc4ccc(OC)c(OC)c4)c3)CC2)cc1,-74.5,-23.7,.,-4.6,?,3.0%
COc1cc(CN2CCN(C(=O)c3ccccc3F)CC2)cc(OC)c1OC,0.8,8.2,-18.0,-3.0,-0.8,.
Cc1cccc[n+]1CCCCCCCCCC[n+]1ccccc1C,.,-28.5,-7.0,-5.0,.,.
Cc1ccc(-c2sc(-c3ccccc3)nc2CC(=O)Nc2ccccc2F)cc1,-77.4,0.1,.,0.8,77.3*,4.7%
COC(=O)C1C(=O)c2c([nH]c(C(=O)OC3CCCC3C)c2C)CC1C (stereo not given),-36.7,-6.6,.,3.0,36.7,-0.8%
SMILES,SR-BI DiI-HDL act,Vif imaging,H9c2 TAG inh,SMARCA2 activ,SR-BI HDL uptake,DiI quencher
CCc1cc2c(=O)c(-c3ccc4c(c3)OCCO4)coc2cc1OS(C)(=O)=O,-74.6,-11.7,.,2.5,74.6*,-0.6%
COC(=O)C1=C(C)N(Cc2ccccc2C(F)(F)F)C(=NCc2cccc(C(F)(F)F)c2)NC1c1cccc(Cl)c1 (stereo not given),.,.,.,2.2,.,.
N#CCCN(C(=O)COC(=O)CCc1c[nH]c2ccccc12)c1ccc(F)cc1,15.8,10.8,-9.9,-2.5,-15.8,-12.7%
COc1ccc(C2CC(=O)C(c3cc(OC)c(OC)c(OC)c3)=CN2Cc2ccccc2)cc1 (stereo not given),.,.,.,0.4,.,.
CC(O)CC(=O)O (stereo not given),18.3,-4.6,.,-2.1,-18.3,.
COc1ccc2c(c1)CC(C1(O)C(=O)N(C)c3ccccc31)C2=O (stereo not given),-84.8,-3.2,-4.5,-4.9,84.8*,-4.7%
CC(CCc1ccccc1)NC(=O)C1CCN(C(=O)c2sccc2-n2cccc2)CC1 (stereo not given),-87.7,3.7,-1.9,-1.2,87.7*,-3.2%
Cc1cc(CN(C)C(=O)C2CCC(=O)N(CCc3cccc(F)c3)C2)on1 (stereo not given),12.5,11.6,-5.2,3.4,-12.5,-5.7%
O=C(c1cn(-c2ccccc2)nc1-c1cccc([N+](=O)[O-])c1)N1CCCCC1,-72.5,-2.3,-16.9,-1.8,72.5*,-19.4%
NC(=O)c1c(N)[nH]c(C(=O)c2ccccc2)c1-c1ccc2ccccc2c1,.,.,.,-5.5,.,.
COc1cccc(NC(=O)Nc2c(-c3ccc(C)cc3)nc3ncccn23)c1,.,.,.,-0.8,.,.
NNC(=O)c1ccc(CSc2cccc3cccnc23)cc1,-34.0,-0.9,-6.0,-2.8,34.0,.
CCN(CC)S(=O)(=O)c1ccc(-c2nnc(SCc3nnc(-c4ccc(C)cc4)o3)o2)cc1,-38.8,3.0,.,0.9,38.8,.
COC(=O)[C@]12C[C@H](CC(=O)N3CCCC3)C(=O)N(Cc3ccco3)C1=C[C@H](COCc1ccccc1)O[C@@H]2C,.,.,.,-2.8,.,.
C[C@]1(CO)CCC[C@@]2(C)C1CC[C@@H](CO)[C@@H]2CCc1ccoc1 (stereo not given in full),41.0,-10.2,.,-1.6,-41.0,.
Cc1cccc(NC(=O)c2cnc3sccn3c2=O)c1C,.,1.9,5.6,5.7,.,.
Cc1ccc(F)cc1NC(=O)C1C2CCC(O2)C1C(=O)O (stereo not given),23.5,4.1,.,1.5,-23.5,-3.5%
CC(C)c1ccc(NC(=O)c2sccc2-n2cccc2)cc1,-100.8,-1.1,0.3,2.5,100.8*,2.3%
CN1CCCCC(NC(=O)C2CCCCC2)C1=O (stereo not given),.,.,.,6.1,.,.
Cc1cc(C)c(C)c(S(=O)(=O)N2CCN(CC(=O)NC(=O)NCc3ccccc3)CC2)c1C,-73.9,-10.9,-0.7,-0.7,73.9*,0.5%
Cc1cc(C)c(OCC(=O)Nc2ccccn2)c([N+](=O)[O-])c1,-0.5,-0.9,.,1.7,0.5,.
O=C(Nc1ccc(N2CCOCC2)cc1)c1cc2c(s1)CCCC2,-100.4,-7.3,13.3,6.1,100.4*,16.5µM*
COc1c(CC=C(C)C)c(O)cc2oc(=O)c3c4ccc(O)cc4oc3c12,.,-24.9,.,.,.,.
